Calls of active or inactive are those of the source. The calls are words filed in the database; no cut-off is given here.
Tests used:
[1] = molecular target: T1, Muscarinic acetylcholine receptor M4 (Homo sapiens) (UniProt P08173); test: Agonist activity at human muscarinic acetylcholine receptor M4 expressed in CHO cells assessed as calcium mobilization at 0.3 uM by FLIPR assay relative to acetylcholine; assay type: functional, cell-based
T1 sequence (whole entry): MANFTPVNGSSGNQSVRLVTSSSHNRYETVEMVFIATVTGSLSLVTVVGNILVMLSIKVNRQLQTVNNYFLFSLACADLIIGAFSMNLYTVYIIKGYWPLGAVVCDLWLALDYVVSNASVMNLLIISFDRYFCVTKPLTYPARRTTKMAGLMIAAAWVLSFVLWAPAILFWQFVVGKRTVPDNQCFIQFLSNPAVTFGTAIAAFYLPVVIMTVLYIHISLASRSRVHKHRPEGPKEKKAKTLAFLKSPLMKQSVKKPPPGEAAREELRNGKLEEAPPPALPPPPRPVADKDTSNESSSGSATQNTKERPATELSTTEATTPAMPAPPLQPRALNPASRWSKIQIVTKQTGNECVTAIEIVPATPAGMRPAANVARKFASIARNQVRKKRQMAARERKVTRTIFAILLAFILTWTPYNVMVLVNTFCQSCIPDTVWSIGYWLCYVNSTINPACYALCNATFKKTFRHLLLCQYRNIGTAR

[2] = molecular target: T2, Alpha-1D adrenergic receptor (Homo sapiens) (UniProt P25100); test: Binding affinity to human adrenaline alpha-1D receptor at 3 uM by radioligand displacement assay relative to control
T2 sequence (whole entry): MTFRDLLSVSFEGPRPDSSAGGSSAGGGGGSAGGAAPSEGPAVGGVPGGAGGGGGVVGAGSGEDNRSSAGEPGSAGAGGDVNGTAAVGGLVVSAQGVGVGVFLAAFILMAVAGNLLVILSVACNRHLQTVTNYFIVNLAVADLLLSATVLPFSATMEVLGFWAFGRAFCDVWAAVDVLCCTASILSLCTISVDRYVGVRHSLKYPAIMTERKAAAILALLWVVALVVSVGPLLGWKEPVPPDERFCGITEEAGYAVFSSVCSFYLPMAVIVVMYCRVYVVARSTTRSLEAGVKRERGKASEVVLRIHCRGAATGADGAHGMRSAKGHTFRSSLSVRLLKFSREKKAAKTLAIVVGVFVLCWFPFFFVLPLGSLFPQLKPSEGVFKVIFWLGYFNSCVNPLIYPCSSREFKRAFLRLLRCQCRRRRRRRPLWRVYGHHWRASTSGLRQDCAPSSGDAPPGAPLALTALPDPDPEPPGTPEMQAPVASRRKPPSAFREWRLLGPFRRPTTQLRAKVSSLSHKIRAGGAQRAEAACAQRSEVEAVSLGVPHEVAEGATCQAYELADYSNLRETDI

P-gp = test: Activity of p-gp (unknown origin) assessed as efflux ratio; assay type: ADME; conditions: human, not told
[3] = molecular target: Voltage-gated inwardly rectifying potassium channel KCNH2 (Homo sapiens, UniProt Q12809); test: Inhibition of human ERG tail current after 5 mins by patch-clamp method
[4] = molecular target: Muscarinic acetylcholine receptor M3 (Homo sapiens) (UniProt P20309); test: Agonist activity at human muscarinic acetylcholine receptor M3 expressed in CHO cells assessed as calcium mobilization at 0.3 uM by FLIPR assay relative to acetylcholine; assay type: functional, cell-based
[5] = molecular target: T3, Muscarinic acetylcholine receptor M1 (Homo sapiens) (UniProt P11229); test: Competitive antagonist activity at human muscarinic acetylcholine receptor M1 expressed in CHO cells assessed as inhibition of ACh-induced calcium mobilization; assay type: functional, cell-based
T3 sequence (whole entry): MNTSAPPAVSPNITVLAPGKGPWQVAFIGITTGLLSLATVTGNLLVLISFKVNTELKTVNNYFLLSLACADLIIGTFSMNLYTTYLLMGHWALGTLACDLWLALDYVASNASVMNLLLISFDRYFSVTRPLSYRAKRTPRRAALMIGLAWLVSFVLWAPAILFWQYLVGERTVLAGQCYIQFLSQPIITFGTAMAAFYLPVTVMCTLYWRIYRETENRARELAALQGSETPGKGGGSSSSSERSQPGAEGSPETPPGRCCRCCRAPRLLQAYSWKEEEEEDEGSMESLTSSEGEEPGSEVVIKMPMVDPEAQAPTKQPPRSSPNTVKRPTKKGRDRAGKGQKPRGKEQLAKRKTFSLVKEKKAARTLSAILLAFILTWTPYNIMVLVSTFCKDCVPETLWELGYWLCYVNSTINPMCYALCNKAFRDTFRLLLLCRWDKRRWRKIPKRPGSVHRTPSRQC

[6] = molecular target: T1, Muscarinic acetylcholine receptor M4 (Homo sapiens); test: Intrinsic activity at human muscarinic acetylcholine receptor M4 expressed in CHO cells assessed as calcium mobilization by FLIPR assay relative to acetylcholine; assay type: functional, cell-based
[7] = molecular target: T4, Muscarinic acetylcholine receptor M4 (Homo sapiens, UniProt P08173); test: Agonist activity at human muscarinic acetylcholine receptor M4 expressed in CHO cells assessed as calcium mobilization by FLIPR assay; assay type: functional, cell-based
T4 sequence (P08173 whole entry): T1 sequence (whole entry)

[8] = molecular target: D(2) dopamine receptor (Homo sapiens) (UniProt P14416); test: Binding affinity to human dopamine D2 receptor at 3 uM by radioligand displacement assay relative to control
Rattus norvegicus = test: Antipsychotic activity in po dosed Sprague-Dawley rat assessed as reversal of methamphetamine-induced hyperlocomotion administered 60 mins prior to methamphetamine challenge measured for 10 to 80 mins post methamphetamine challenge; assay type: functional, organism-based
Summary of the method: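 Rats were dosed orally with test compound (1–10 mg/kg) or vehicle 60 min before methamphetamine (0.1 mg/kg, ip). Locomotor activity was recorded for 80 min starting 10 min after the methamphetamine injection. Values are mean ± SEM, n = 6.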

[9] = molecular target: T5, Muscarinic acetylcholine receptor M2 (Homo sapiens) (UniProt P08172); test: Agonist activity at human muscarinic acetylcholine receptor M2 expressed in CHO cells assessed as calcium mobilization at 0.3 uM by FLIPR assay relative to acetylcholine; assay type: functional, cell-based
T5 sequence (whole entry): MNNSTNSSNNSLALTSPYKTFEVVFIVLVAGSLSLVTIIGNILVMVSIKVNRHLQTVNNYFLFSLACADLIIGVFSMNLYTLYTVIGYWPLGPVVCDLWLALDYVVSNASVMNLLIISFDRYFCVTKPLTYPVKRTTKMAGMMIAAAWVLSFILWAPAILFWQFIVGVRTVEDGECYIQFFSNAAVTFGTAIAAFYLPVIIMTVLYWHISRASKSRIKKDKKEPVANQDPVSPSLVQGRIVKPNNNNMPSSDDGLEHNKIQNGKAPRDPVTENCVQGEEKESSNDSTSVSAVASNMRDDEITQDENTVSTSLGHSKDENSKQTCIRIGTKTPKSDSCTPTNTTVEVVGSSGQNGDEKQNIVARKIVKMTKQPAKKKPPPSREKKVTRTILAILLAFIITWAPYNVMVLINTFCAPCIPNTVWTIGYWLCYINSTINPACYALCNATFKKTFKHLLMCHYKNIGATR

[10] = molecular target: T3, Muscarinic acetylcholine receptor M1 (Homo sapiens); test: Agonist activity at human muscarinic acetylcholine receptor M1 expressed in CHO cells assessed as calcium mobilization at 0.3 uM by FLIPR assay relative to acetylcholine; assay type: functional, cell-based
[11] = Ratio of drug level in brain to plasma in rat; assay type: ADME; conditions: brain and plasma, read-out: BPR
[12] = Oral bioavailability in rat at 1 mg/kg; assay type: ADME, organism-based; conditions: in vivo
[13] = molecular target: T6, Muscarinic acetylcholine receptor M5 (Homo sapiens) (UniProt P08912); test: Agonist activity at human muscarinic acetylcholine receptor M5 expressed in CHO cells assessed as calcium mobilization at 10 uM by FLIPR assay relative to acetylcholine; assay type: functional, cell-based
T6 sequence (whole entry): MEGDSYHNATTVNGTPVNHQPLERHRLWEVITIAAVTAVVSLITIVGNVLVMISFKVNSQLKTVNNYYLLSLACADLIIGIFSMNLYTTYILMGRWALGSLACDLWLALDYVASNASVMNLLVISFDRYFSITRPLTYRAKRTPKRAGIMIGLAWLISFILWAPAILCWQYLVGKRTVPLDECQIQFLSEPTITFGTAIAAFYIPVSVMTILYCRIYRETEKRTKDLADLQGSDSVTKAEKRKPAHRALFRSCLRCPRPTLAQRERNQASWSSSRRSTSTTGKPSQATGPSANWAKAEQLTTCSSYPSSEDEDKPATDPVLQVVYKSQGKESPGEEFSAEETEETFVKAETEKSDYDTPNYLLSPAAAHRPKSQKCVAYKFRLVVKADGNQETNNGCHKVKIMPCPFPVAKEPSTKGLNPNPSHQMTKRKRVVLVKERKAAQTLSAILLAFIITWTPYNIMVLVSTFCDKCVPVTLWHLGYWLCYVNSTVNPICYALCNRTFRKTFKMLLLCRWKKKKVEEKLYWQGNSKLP

[14] = molecular target: Histamine H1 receptor (Homo sapiens) (UniProt P35367); test: Binding affinity to human histamine H1 receptor at 3 uM by radioligand displacement assay relative to control
[15] = molecular target: T3, Muscarinic acetylcholine receptor M1 (Homo sapiens); test: Intrinsic activity at human muscarinic acetylcholine receptor M1 expressed in CHO cells assessed as calcium mobilization by FLIPR assay relative to acetylcholine; assay type: functional, cell-based
[16] = molecular target: T7, Muscarinic acetylcholine receptor M1 (Homo sapiens, UniProt P11229); test: Agonist activity at human muscarinic acetylcholine receptor M1 expressed in CHO cells assessed as calcium mobilization by FLIPR assay; assay type: functional, cell-based
T7 sequence (P11229 whole entry): T3 sequence (whole entry)

Sequence of Voltage-gated inwardly rectifying potassium channel KCNH2 (Q12809 whole entry): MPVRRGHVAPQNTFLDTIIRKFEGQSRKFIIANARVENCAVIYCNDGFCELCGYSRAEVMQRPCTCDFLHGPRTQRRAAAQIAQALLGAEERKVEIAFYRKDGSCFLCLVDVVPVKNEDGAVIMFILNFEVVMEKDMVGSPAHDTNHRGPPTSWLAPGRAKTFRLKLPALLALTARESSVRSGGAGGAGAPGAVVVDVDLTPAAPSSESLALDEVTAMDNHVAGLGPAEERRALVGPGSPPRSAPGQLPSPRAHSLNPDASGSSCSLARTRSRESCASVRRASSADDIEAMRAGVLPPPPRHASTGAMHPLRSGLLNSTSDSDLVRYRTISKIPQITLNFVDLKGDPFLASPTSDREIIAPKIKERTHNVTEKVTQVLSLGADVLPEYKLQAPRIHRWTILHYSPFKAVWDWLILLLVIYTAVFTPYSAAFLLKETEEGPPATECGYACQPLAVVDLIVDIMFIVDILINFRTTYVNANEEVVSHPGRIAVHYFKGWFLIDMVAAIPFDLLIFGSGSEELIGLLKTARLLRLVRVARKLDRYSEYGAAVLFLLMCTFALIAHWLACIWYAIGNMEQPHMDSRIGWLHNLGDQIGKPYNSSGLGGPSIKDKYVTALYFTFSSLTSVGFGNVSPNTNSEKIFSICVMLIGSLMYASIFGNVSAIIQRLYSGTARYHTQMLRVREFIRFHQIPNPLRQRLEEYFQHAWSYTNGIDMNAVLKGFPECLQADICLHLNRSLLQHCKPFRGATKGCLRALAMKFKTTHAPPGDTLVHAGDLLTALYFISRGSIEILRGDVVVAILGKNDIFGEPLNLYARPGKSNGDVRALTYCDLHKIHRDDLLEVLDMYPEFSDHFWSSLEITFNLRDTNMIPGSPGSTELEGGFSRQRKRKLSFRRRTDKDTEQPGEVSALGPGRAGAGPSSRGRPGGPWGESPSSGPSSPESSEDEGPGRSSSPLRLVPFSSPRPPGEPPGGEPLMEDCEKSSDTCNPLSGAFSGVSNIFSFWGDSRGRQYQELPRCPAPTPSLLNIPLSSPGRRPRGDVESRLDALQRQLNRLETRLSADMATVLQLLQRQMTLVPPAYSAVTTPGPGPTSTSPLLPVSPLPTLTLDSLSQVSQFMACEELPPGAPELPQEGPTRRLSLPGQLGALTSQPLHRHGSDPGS
Sequence of Muscarinic acetylcholine receptor M3 (Homo sapiens) (P20309 whole entry, looked up): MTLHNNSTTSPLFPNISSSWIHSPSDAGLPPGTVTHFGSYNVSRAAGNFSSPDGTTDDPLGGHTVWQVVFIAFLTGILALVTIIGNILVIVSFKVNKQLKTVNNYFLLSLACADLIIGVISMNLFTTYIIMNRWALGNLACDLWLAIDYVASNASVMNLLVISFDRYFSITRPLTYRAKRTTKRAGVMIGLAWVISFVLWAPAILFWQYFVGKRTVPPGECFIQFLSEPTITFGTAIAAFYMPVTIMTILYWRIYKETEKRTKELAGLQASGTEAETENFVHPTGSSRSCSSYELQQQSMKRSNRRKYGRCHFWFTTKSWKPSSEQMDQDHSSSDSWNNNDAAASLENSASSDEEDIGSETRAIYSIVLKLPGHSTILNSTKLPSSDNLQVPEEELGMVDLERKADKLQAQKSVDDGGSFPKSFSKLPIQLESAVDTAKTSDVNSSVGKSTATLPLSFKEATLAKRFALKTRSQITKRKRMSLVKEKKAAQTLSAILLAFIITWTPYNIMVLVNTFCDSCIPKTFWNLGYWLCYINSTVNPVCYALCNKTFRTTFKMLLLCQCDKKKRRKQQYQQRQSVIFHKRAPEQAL
Sequence of D(2) dopamine receptor (Homo sapiens) (P14416 whole entry): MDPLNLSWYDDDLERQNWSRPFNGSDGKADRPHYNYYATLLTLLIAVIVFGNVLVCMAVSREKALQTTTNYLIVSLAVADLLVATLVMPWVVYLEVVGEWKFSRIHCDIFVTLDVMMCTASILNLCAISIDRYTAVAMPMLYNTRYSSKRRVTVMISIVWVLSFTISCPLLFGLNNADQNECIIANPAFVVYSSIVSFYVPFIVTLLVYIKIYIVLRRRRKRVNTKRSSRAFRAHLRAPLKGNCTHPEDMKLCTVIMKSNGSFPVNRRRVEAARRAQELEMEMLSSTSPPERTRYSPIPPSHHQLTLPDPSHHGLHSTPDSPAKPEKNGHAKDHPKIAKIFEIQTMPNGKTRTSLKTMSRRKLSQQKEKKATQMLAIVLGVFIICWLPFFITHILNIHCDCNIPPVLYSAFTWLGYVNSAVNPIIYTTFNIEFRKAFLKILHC
Sequence of Histamine H1 receptor (Homo sapiens) (P35367 whole entry): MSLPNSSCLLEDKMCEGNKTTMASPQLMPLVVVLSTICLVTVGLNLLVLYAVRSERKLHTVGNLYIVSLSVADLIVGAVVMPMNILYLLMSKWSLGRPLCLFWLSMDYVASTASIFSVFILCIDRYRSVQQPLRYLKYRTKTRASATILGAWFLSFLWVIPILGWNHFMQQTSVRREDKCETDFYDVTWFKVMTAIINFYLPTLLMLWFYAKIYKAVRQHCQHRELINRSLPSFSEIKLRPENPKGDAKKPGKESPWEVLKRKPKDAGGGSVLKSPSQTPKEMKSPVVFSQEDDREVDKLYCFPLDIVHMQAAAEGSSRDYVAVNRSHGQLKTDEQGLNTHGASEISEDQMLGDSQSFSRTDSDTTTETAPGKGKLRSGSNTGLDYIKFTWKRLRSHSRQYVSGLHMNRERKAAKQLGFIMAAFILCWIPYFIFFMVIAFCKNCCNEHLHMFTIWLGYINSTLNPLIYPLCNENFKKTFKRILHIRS

Row | Emax [1] [%] | SMILES | IC50 [3] [nM] | Emax [4] [%] | Intrinsic activity [6] [%] | EC50 [7] [nM] | Emax [9] [%] | Emax [10] [%] | Emax [13] [%] | also measured
1 | 2 | CC1(CN2CCC3(CC2)CN(S(C)(=O)=O)c2ncccc23)CCN(C(=O)OC(C)(C)C)CC1 |  |  |  |  |  |  |  | 
2 | 3 | CC(C)OC(=O)N1CCC(C)(CN2CCC3(CC2)CN(S(C)(=O)=O)c2ncccc23)CC1 | 2750 |  |  |  |  |  |  | 
3 | 52 | COC(=O)N1CCC(C)(CN2CCC3(CC2)CN(S(C)(=O)=O)c2ncccc23)CC1 |  | 1 |  |  | 2 | 3 |  | 
4 | 4 | CCOC(=O)N1[C@@H]2CC[C@H]1C[C@H](CN1CCC3(CC1)CN(S(C)(=O)=O)c1ncccc13)C2 |  |  |  |  |  |  |  | 

Row | SMILES | Emax [1] [%] | IC50 [3] [nM] | Emax [4] [%] | Intrinsic activity [6] [%] | EC50 [7] [nM] | Emax [9] [%] | Emax [10] [%] | Emax [13] [%] | also measured
5 | CCOC(=O)N1CCC(C)(CN2CCC3(CC2)CN(S(C)(=O)=O)c2ncccc23)CC1 | 94 | 3630 | 4 | 81 | 13 | 3 | 5 | 3 | inhibition [2]: 0%; efflux ratio (P-gp): 0.9; inhibition [5]: Active; inhibition [8]: 0%; Activity (Rattus norvegicus): Dose-dependent effect; Kp [11]: 0.9; bioavailability [12]: 49%; inhibition [14]: 27%
6 | CCOC(=O)N1CCC(CN2CCC3(CC2)CN(S(C)(=O)=O)c2ncccc23)CC1 | 88 | 1900 | 7 | 83 | 93 | 12 | 20 | 3 | Intrinsic activity [15]: 59%; EC50 [16]: 352 nM
